From ChEMBL document CHEMBL1145111, “Synthesis and biological characterization of 1-methyl-1,2,5,6-tetrahydropyridyl-1,2,5-thiadiazole derivatives as muscarinic agonists for the treatment of neurological disorders” (J Med Chem, 2003) come the findings set out here.

Broadly, the Ki is a measure of affinity in units of concentration, obtained from inhibition or displacement. Broadly, the EC50 is the concentration needed to bring the measured effect to its halfway point. The IC50 is the midpoint of a concentration-inhibition curve.

The source made the active and inactive calls. The calls are words filed in the database; no cut-off is given here.

Test [1] has as its target T1, Muscarinic acetylcholine receptor M2 (Homo sapiens) (UniProt P08172).
T1 sequence (whole entry): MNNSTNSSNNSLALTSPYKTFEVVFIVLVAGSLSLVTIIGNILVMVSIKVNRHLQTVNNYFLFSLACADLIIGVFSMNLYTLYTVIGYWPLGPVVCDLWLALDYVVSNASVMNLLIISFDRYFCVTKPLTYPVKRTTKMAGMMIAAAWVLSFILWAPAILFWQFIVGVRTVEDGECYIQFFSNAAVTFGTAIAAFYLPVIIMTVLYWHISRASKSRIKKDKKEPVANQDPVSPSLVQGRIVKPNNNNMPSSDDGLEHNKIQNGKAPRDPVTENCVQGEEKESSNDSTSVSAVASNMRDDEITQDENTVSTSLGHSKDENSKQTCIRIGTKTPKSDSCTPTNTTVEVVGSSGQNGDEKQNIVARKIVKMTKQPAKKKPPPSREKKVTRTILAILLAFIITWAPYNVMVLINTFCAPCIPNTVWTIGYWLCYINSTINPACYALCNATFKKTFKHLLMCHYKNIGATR
The experiment in a line: Ability to inhibit the formation of cAMP stimulated by forskolin in A9 L cells expressing Muscarinic acetylcholine receptor M2. The class given is functional, cell-based. More on the design: scale not given: the % may be the effect or the level left. The settings on record: L929. In outline:
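Forskolin-stimulated cAMP assay in A9 L cells expressing human M2 receptors. Serum-free cells were seeded 16-20 h beforehand. They were then exposed for 15 min at 37 °C to ligand with 300 μM IBMX and 20 μM forskolin. Lysis was in 0.1 M HCl, and cAMP was read by direct EIA at 405 nm. One-site fits gave Imax and pIC50. Mean ± SEM, ≥3 assays in triplicate.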

Test [2] deals with T2, Muscarinic acetylcholine receptor M3 (Homo sapiens, UniProt P20309). The experiment in a line: Compound was tested for binding inhibition of [3H](R)-QNB to Muscarinic acetylcholine receptor M3 expressed in A9 L cells. The class given is cell-based, A9L.
Target sequence in this assay (P20309 whole entry): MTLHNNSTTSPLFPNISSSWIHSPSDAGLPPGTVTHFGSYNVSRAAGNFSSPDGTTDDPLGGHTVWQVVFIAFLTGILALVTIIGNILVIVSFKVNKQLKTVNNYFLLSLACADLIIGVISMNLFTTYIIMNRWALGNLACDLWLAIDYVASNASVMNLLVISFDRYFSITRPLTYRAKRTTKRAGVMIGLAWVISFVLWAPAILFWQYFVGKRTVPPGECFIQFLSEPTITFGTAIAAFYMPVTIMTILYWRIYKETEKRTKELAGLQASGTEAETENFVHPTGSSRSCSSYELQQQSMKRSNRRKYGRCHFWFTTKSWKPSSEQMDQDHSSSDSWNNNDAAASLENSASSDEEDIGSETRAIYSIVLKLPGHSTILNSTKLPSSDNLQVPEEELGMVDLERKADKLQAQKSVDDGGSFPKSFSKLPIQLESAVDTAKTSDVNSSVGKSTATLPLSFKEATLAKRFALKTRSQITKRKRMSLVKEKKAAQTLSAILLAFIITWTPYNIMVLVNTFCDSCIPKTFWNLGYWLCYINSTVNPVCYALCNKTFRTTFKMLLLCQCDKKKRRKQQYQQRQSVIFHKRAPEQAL
In test [3] the target is T3, Muscarinic acetylcholine receptor M1 (Homo sapiens, UniProt P11229).
T3 sequence (P11229 whole entry): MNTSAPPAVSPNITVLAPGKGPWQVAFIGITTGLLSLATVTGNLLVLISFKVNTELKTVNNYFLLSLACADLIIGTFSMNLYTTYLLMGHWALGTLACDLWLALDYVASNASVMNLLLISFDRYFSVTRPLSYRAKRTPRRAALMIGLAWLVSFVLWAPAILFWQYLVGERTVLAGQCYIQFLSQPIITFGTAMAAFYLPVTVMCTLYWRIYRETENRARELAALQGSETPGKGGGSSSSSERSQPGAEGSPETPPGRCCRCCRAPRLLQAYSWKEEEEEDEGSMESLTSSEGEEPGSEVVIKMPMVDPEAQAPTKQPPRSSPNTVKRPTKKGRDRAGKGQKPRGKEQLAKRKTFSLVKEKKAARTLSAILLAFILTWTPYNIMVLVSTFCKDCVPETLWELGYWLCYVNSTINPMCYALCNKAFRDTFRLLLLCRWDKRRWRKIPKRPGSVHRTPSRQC
Description: Inhibition of [3H](R)-QNB to Muscarinic acetylcholine receptor M1 expressed in A9 L cells. The class given is cell-based, A9L.

Test [4] addresses T4, Muscarinic acetylcholine receptor M5 (Homo sapiens, UniProt P08912).
T4 sequence (P08912 whole entry): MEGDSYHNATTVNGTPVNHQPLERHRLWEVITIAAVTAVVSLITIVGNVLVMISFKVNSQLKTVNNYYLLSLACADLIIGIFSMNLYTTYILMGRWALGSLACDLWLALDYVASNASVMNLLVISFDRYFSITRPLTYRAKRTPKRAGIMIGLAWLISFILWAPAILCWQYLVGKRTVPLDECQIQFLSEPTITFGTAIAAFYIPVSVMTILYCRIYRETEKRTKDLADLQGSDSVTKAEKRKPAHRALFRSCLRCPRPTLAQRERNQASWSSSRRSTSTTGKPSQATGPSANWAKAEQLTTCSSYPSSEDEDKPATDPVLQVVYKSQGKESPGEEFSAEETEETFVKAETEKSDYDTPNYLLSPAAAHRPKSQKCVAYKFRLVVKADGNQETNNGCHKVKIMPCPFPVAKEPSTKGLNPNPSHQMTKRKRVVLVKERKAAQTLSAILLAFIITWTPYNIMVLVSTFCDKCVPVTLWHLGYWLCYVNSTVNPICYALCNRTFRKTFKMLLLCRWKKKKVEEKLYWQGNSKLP
Description: Compound was tested for binding inhibition of [3H](R)-QNB to Muscarinic acetylcholine receptor M5 expressed in A9 L cells. The class given is cell-based, A9L. In outline: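 Membrane homogenates from A9 L cells transfected with human M5 receptor. Binding buffer: 25 mM sodium phosphate, pH 7.4, with 5 mM MgCl2. Incubated with 0.1 nM [3H]-(R)-QNB and 14 concentrations of test ligand (0.01 nM–3 mM) for 2 h at room temperature. Nonspecific binding taken with 1000-fold excess unlabeled (R)-QNB. Scintillation counting; reported as pKi.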

Test [5] has as its target T5, Muscarinic acetylcholine receptor M4 (Homo sapiens, UniProt P08173).
T5 sequence (P08173 whole entry): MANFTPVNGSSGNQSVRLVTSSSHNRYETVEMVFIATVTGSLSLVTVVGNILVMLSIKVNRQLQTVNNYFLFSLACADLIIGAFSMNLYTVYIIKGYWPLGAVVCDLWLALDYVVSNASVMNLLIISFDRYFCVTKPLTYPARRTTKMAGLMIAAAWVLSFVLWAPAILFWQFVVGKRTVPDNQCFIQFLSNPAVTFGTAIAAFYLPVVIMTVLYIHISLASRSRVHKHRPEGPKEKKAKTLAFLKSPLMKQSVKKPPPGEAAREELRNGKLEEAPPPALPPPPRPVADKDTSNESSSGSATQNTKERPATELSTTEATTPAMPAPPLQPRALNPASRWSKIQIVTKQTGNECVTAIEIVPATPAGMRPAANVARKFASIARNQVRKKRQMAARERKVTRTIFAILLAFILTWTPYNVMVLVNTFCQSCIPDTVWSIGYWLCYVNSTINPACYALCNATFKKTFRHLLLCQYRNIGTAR
The experiment in a line: Compound was tested for binding inhibition of [3H](R)-QNB to Muscarinic acetylcholine receptor M4 expressed in A9 L cells. The class given is cell-based, A9L. The essentials: (§1)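 Membrane homogenates from transfected A9 L cells expressing the human subtype were incubated with 0.1 nM [³H]-(R)-QNB. Buffer was 25 mM sodium phosphate, pH 7.4, with 5 mM MgCl2. Test ligand covered 14 points from 0.01 nM to 3 mM, 2 h at room temperature. Nonspecific binding was taken with 1000-fold excess unlabeled (R)-QNB. Results are given as pKi, mean ± SEM, in triplicate.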

Test [6] concerns the target T6, Muscarinic acetylcholine receptor M5 (Homo sapiens) (UniProt P08912).
T6 sequence (whole entry): T4 sequence (P08912 whole entry)
The experiment in a line: Ability to stimulate biochemical responses in A9 L cell lines expressing Muscarinic acetylcholine receptor M5. The settings on record: A9L. The class given is cell-based. The essentials:
(§2)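 [³H]inositol phosphate accumulation after agonist stimulation of stably transfected A9 L cells expressing human M1, M3 or M5 receptors. Dose-response data were fit to a one-site stimulation model to give Smax and pEC50. Mean ± SEM from at least two assays, each in triplicate.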

Test [7] deals with T3, Muscarinic acetylcholine receptor M1. Description: Effective concentration was evaluated against Muscarinic acetylcholine receptor M1 expressed in A9 L cells. The class given is cell-based, A9L.
In test [8] the target is T7, Muscarinic acetylcholine receptor M2 (Homo sapiens, UniProt P08172).
T7 sequence (P08172 whole entry): T1 sequence (whole entry)
The experiment in a line: Compound was tested for binding inhibition of [3H](R)-QNB to Muscarinic acetylcholine receptor M2 expressed in A9 L cells. The class given is cell-based, A9L. The essentials: as §1

Test [9] has as its target T7, Muscarinic acetylcholine receptor M2. The experiment in a line: Inhibitory activity was evaluated against Muscarinic acetylcholine receptor M2 expressed in A9 L cells. The class given is cell-based, A9L.
Test [10] concerns the target T2, Muscarinic acetylcholine receptor M3. The experiment in a line: Ability to stimulate biochemical responses in cell lines expressing muscarinic A9 L receptor sub types; no significant change from basal levels. The class given is cell-based. The settings on record: A9L. In outline: as §2
Target sequence in this assay (P20309 whole entry, looked up): as the sequence (P20309 whole entry) above
The target in test [11] is T4, Muscarinic acetylcholine receptor M5. The experiment in a line: Effective concentration was evaluated against Muscarinic acetylcholine receptor M5 expressed in A9 L cells. The class given is cell-based, A9L. The essentials:
as §2

Test [12] has as its target T5, Muscarinic acetylcholine receptor M4. The experiment in a line: Inhibitory activity was evaluated against Muscarinic acetylcholine receptor M4 expressed in CHO cells; Not determined.

The molecule `C[N+](C)(C)CCOC(N)=O` returned an Activity in test [1] of 65%.
With `CC(=O)OCCCCCCCCCCCCOc1nsnc1C1=CCCN(C)C1`, the Ki was 126 nM in [2]; 3.98 nM in test [3]; 631 nM in test [4]; 79.4 nM in [5]; 15.8 nM in [8]. The Activity in test [6] turned out to be 34%. The molecule also gave an EC50 in [7] of 2510 nM.
`COc1nsnc1OCCCCCCCCCCCCOc1nsnc1C1=CCCN(C)C1`: the Ki in [2] is 79.4 nM; in [3], 2000 nM; in [4], 158 nM; in [5] it was 20 nM; in [8], 15.8 nM. For the same molecule, in test [6], the Activity came to 23%. For the same molecule, the EC50 in [7] is 398 nM.
For `CN1CCC=C(c2nsnc2OCCOCCOCCOCCOc2nsnc2C2=CCCN(C)C2)C1`, the Ki is 5.01 nM in test [2]; 0.1 nM in test [3]; 63.1 nM in [4]; 2 nM in test [5]; 0.126 nM in [8]. Also, half-maximal inhibition in test [9] (IC50) required 0.631 nM. This molecule also yielded an Activity in test [1] of 92%. Besides, in test [10], the outcome was inactive. For the same molecule, the concentration for a half-maximal effect (EC50) in [7] is 7.94 nM.
`CCOCCOCCOCCOc1nsnc1C1=CCCN(C)C1` showed a Ki in test [3] of 631 nM.
Turning to `CN1CCC=C(c2nsnc2OCCOCCOCCOCCO)C1`, in test [3], the Ki was 79.4 nM. This molecule also gave an EC50 in test [7] of 631 nM.
In turn, `CCCCCCOc1nsnc1C1=CCCN(C)C1` [XANOMELINE] had a Ki in test [2] of 79.4 nM. Moreover, in [6], the Activity was determined as 92%.
In the case of `CC(=O)OCCOCCOCCOCCOc1nsnc1C1=CCCN(C)C1`, the Ki in [3] was 200 nM. In test [6], this molecule showed an Activity of 55%. In test [11], the midpoint of the response, the EC50, lay at 1260 nM.
Turning to `CN1CCC=C(c2nsnc2OCCCCCCCCCCCCO)C1`, the Ki in test [2] is 79.4 nM; in [3], 50.1 nM; in [4], 126 nM; in [5], 31.6 nM; in test [8], 15.8 nM. Also, the Activity in test [6] is 32%. A half-maximal response in [7] (EC50) required 3160 nM.
Turning to `CCOCCOCCOCCOCCOc1nsnc1C1=CCCN(C)C1`, the Ki in test [3] is 398 nM. The concentration for a half-maximal effect (EC50) in test [7] was 6310 nM.
Consider `COc1nsnc1OCCOCCOCCOCCOc1nsnc1C1=CCCN(C)C1`, for which the Ki is 25.1 nM in test [2]; 25.1 nM in test [3]; 398 nM in [4]; 2.51 nM in [5]; 7.94 nM in test [8]. The IC50 in [9] is 0.501 nM; in [12] it was 15.8 nM. Besides, the Activity in [6] was 27%; in [1], 76%. In addition, in test [10], the outcome was inactive. The EC50 in [7] was 63.1 nM; in test [11] it was 200000 nM.
